The text below walks through data of ChEMBL document CHEMBL3102735, “Enhancing the pharmacodynamic profile of a class of selective COX-2 inhibiting nitric oxide donors” (Bioorg Med Chem, 2014).

For orientation: IC50 means the concentration needed to halve the response being measured. The inhibition is the percentage by which the read-out fell short of the control. What is called solubility is the dissolved amount per volume that the medium holds. By Emax is commonly meant the greatest response seen or fitted, relative to the assay's reference.

Values after ≈ are worked out from the molar mass of the structure shown. Active and inactive are the calls of the source. The rule behind the calls is not given here.

The test system of series [1] is Mus musculus. Briefly: Analgesic activity in po dosed Swiss albino mouse assessed as reduction of acetic acid-induced writhing measured every 10 mins after 5 mins of administration. Type of series: functional, organism-based. An outline of the steps:
(§1)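 Male Swiss albino mice (23–25 g), compound given orally in CMC vehicle; writhing induced by 0.6% acetic acid (10 mL/kg) ip. Stretching movements counted for 10 min, starting 5 min after administration; percent reduction versus CMC-treated animals.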

For series [2], the system named is Thoracic aorta. Briefly: Ex vivo vasorelaxant activity in Wistar rat endothelium thoracic aortic ring assessed as reduction of KCl-induced contraction in presence of guanylate cyclase inhibitor ODQ. The class given is functional. An outline of the steps: (§2)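 Endothelium-denuded thoracic aortic rings from male Wistar rats (250–350 g) in oxygenated Tyrode-type buffer at 37 °C, isometric tension recording. Rings precontracted with 30 mM KCl, then 3-fold increasing compound concentrations (1 nM–10 µM) added, also with 1 µM ODQ preincubated. Emax as % of KCl tone; pIC50; mean ± SE of 6–10 experiments.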

The subject of series [3] is J774. Briefly: Selectivity index, ratio of IC50 for COX-1 to IC50 for COX-2 in mouse J774 cells. The class given is cell-based. An outline of the steps:
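J774 macrophages stimulated 24 h with E. coli LPS (10 µg/mL) to induce COX-2, with or without compound (0.01–10 µM); supernatant PGE2 by RIA. Triplicate wells, three experiments, percent inhibition versus control, IC50 by sigmoidal fit; selectivity as COX-1/COX-2 IC50 ratio.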

Series [4] concerns the target T1, Prostaglandin G/H synthase 1 (Mus musculus, UniProt P22437).
T1 sequence (P22437 whole entry): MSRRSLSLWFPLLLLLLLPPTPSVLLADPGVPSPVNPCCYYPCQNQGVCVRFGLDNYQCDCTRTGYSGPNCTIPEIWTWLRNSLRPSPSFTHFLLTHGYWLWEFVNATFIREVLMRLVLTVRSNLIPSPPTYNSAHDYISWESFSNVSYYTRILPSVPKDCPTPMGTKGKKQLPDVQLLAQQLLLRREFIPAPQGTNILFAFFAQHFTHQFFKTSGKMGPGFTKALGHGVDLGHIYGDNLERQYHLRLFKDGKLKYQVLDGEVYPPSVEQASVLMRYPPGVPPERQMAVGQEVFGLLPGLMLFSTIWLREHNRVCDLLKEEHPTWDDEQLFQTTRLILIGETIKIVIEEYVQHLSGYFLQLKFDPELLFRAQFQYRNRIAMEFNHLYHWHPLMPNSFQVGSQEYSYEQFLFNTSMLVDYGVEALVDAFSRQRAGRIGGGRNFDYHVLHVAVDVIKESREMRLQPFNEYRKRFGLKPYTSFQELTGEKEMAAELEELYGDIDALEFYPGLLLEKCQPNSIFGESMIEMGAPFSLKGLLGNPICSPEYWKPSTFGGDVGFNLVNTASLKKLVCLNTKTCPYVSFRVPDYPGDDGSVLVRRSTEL
The series is described as follows: Inhibition of COX-1 in mouse J774 cells using arachidonic acid as substrate assessed as inhibition of prostaglandin E2 production preincubated for 15 mins followed by substrate addition measured after 30 mins by RIA. Type of series: cell-based. An outline of the steps:
(§3)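 J774 murine macrophages pretreated 15 min with compound (10 µM; lower concentrations 0.01–1 µM where needed), then incubated 30 min at 37 °C with 15 µM arachidonic acid; supernatant PGE2 measured by RIA. Triplicate wells, mean of three experiments of percent inhibition versus control; IC50 by sigmoidal fit.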

The target in series [5] is T2, Prostaglandin G/H synthase 2 (Mus musculus) (UniProt Q05769).
T2 sequence (whole entry): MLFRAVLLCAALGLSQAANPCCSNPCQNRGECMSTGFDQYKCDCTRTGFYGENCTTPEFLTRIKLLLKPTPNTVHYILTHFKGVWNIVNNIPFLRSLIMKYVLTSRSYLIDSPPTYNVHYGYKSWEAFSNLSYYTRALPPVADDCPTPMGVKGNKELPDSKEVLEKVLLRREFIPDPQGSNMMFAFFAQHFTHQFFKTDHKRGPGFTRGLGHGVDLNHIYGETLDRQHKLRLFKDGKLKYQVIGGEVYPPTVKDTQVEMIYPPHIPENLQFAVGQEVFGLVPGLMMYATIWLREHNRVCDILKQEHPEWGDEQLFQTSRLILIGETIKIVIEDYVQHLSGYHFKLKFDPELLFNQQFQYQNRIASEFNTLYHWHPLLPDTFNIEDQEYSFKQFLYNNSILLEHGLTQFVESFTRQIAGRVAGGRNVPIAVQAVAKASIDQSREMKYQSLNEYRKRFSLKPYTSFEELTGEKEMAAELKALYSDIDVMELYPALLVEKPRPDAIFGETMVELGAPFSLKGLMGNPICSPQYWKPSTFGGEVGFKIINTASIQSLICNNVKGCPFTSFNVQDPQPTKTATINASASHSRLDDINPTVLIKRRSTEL
Briefly: Inhibition of LPS-induced COX-2 in mouse J774 cells using arachidonic acid as substrate assessed as inhibition of prostaglandin E2 production at 10 uM preincubated for 15 mins followed by substrate addition measured after 30 mins by RIA. Type of series: cell-based.

Series [6] has as its target T3, Prostaglandin G/H synthase 1 (Mus musculus) (UniProt P22437).
T3 sequence (whole entry): T1 sequence (P22437 whole entry)
Briefly: Inhibition of COX-1 in mouse J774 cells using arachidonic acid as substrate assessed as inhibition of prostaglandin E2 production at 10 uM preincubated for 15 mins followed by substrate addition measured after 30 mins by RIA. The class given is cell-based. An outline of the steps:
as §3

The subject of series [7] is Mus musculus. The series is described as follows: Analgesic activity in Swiss albino mouse assessed as reduction of acetic acid-induced writhing at 3 mg/kg, po measured every 10 mins after 5 mins of administration relative to control. Type of series: functional. Further details: scale not given: the % may be the effect or the level left. An outline of the steps: as §1

Series [8] relates to Mus musculus. Briefly: Analgesic activity in Swiss albino mouse assessed as reduction of acetic acid-induced writhing at 10 mg/kg, po measured every 10 mins after 5 mins of administration relative to control. The class given is functional. Further details: scale not given: the % may be the effect or the level left. An outline of the steps:
as §1
In general terms: In writhing tests, fewer writhes than in controls are read as antinociception.

Series [9] concerns Mus musculus. Briefly: Analgesic activity in Swiss albino mouse assessed as reduction of acetic acid-induced writhing at 20 mg/kg, po measured every 10 mins after 5 mins of administration relative to control. The class given is functional. Further details: scale not given: the % may be the effect or the level left. An outline of the steps:
as §1

Series [10] can be described thus: Solubility of the compound in phosphate buffer saline at pH 7.4 after 90 mins by HPLC analysis. The class given is physicochemical. An outline of the steps:
(§4)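 DMSO stock (20 mM) diluted 2 µL into 198 µL PBS 0.01 M pH 7.4 or pepsin-free SGF 0.05 M pH 1.5, duplicate wells, shaken 90 min at 300 rpm. Filtrates analysed by HPLC with photodiode-array detection against seven-point standards (1–200 µM).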

Series [11] can be described thus: Solubility of the compound in simulated gastric fluid at pH 1.5 after 90 mins by HPLC analysis. The class given is ADME. An outline of the steps:
as §4

Series [12] has as its system Thoracic aorta. The series is described as follows: Ex vivo vasorelaxant activity in Wistar rat endothelium thoracic aortic ring assessed as reduction of KCl-induced contraction at 0.001 uM to 10 uM relative to control. Type of series: functional. An outline of the steps: as §2
The subject of series [13] is Mus musculus. The series is described as follows: Analgesic activity in Swiss albino mouse assessed as reduction of acetic acid-induced writhing at 40 mg/kg, po measured every 10 mins after 5 mins of administration relative to control. The class given is functional. Further details: scale not given: the % may be the effect or the level left. An outline of the steps: as §1

Series [14] deals with T4, Prostaglandin G/H synthase 2 (Mus musculus, UniProt Q05769).
T4 sequence (Q05769 whole entry): T2 sequence (whole entry)
The series is described as follows: Inhibition of LPS-induced COX-2 in mouse J774 cells using arachidonic acid as substrate assessed as inhibition of prostaglandin E2 production preincubated for 15 mins followed by substrate addition measured after 30 mins by RIA. The class given is cell-based.

Series [15] is described as follows: Metabolic stability in Sprague-Dawley rat plasma assessed as compound remaining after 120 mins by LC-MS/MS analysis. Type of series: ADME, cell-free. The conditions noted are these: read-out: Stability. An outline of the steps:
(§5)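 Compound (12 µL of 1 mM DMSO solution into 588 µL medium) incubated in PBS pH 7.4, pepsin-free SGF pH 1.5, or EDTA rat plasma. Aliquots taken at 0, 30, 60, 120 min and quenched with ice-cold acetonitrile containing internal standard; parent remaining as percent.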

Series [16] in a line: Metabolic stability in Sprague-Dawley rat plasma assessed as compound remaining after 60 mins by LC-MS/MS analysis. The class given is ADME, cell-free. The conditions noted are these: read-out: Stability. An outline of the steps: as §5
The nature of series [17]: Metabolic stability in Sprague-Dawley rat plasma assessed as compound remaining after 30 mins by LC-MS/MS analysis. Type of series: ADME, cell-free. The conditions noted are these: read-out: Stability. An outline of the steps:
as §5

A short description of series [18]: Stability of the compound in simulated gastric fluid assessed as compound remaining at pH 1.5 after 120 mins by LC-MS/MS analysis. The class given is physicochemical. The note with it: read-out: Stability. An outline of the steps: (§6)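 1 mM DMSO stock added to 0.01 M PBS (pH 7.4) or 0.05 M simulated gastric fluid without pepsin (pH 1.5 with HCl); incubated in hybridisation oven; aliquots at 0, 30, 60, 120 min quenched with ice-cold acetonitrile containing internal standard; parent remaining (%) measured.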

A short description of series [19]: Stability of the compound in simulated gastric fluid assessed as compound remaining at pH 1.5 after 60 mins by LC-MS/MS analysis. The conditions noted are these: read-out: Stability. Type of series: physicochemical. An outline of the steps:
as §6

Series [20] in a line: Stability of the compound in phosphate buffer saline assessed as compound remaining at pH 7.4 after 30 mins by LC-MS/MS analysis. Type of series: physicochemical. The conditions noted are these: read-out: Stability. An outline of the steps:
as §6

Series [21] in a line: Stability of the compound in phosphate buffer saline assessed as compound remaining at pH 7.4 after 120 mins by LC-MS/MS analysis. Type of series: physicochemical. The note with it: read-out: Stability. An outline of the steps:
as §5

A short description of series [22]: Stability of the compound in simulated gastric fluid assessed as compound remaining at pH 1.5 after 30 mins by LC-MS/MS analysis. Type of series: physicochemical. The conditions noted are these: read-out: Stability. An outline of the steps:
as §6

Series [23] is described as follows: Stability of the compound in phosphate buffer saline assessed as compound remaining at pH 7.4 after 60 mins by LC-MS/MS analysis. The class given is physicochemical. The conditions noted are these: read-out: Stability. An outline of the steps: as §6

For the compound `Cc1c(CC(=O)NC(CCO[N+](=O)[O-])C(=O)O)cc(-c2ccc(S(C)(=O)=O)cc2)n1-c1ccc(F)cc1` (racemic), the Activity result in series [1] is “Dose-dependent effect”; in [7], 0%; in series [8] it was 30%; in series [9], 54%. The result in series [2] was inactive. For the same compound, the Ratio IC50 in series [3] is more than 6.2. Moreover, the 50% inhibitory concentration (IC50) in series [4] was more than 10 µM. Moreover, the inhibition in series [5] turned out to be 89%; in series [6] it was 6%.

As to `Cc1c(CC(=O)NCCO[N+](=O)[O-])cc(-c2ccc(S(C)(=O)=O)cc2)n1-c1cccc(F)c1`, the solubility at 1.5 h was more than 200 µM in [10] and 150 µM (≈ 71.3 µg/mL) in series [11]. In addition, the Activity entry in series [1] was “Dose-dependent effect”; in series [13] it was 55%; in [8] it was 18%; in series [9], 37%. Further, the Emax in [12] is 49%. Besides, the result in [2] was inactive. The Ratio IC50 in [3] is more than 33. Further, the IC50 was 0.3 µM in series [14] and more than 10 µM in series [4]. Also, the inhibition was 95% in series [5] and 0% in series [6].

With `Cc1c(C(N)C(=O)OCCO[N+](=O)[O-])cc(-c2ccc(S(C)(=O)=O)cc2)n1-c1ccc(F)cc1` (stereo not drawn), the remaining at 2 h was 0% in [15], 100% in series [18] and 75% in [21]. Besides, the remaining at 1 h in series [16] was 0%; in series [19] it was 100%; in series [23], 75%. Besides, the remaining at 0.5 h in series [17] was 0%; in [20], 75%; in series [22], 100%. For the same compound, the solubility at 1.5 h is 80 µM (≈ 39.3 µg/mL) in series [10] and more than 200 µM in series [11].
